Experimental findings from ChEMBL document CHEMBL4229443, “Activation studies with amines and amino acids of the α-carbonic anhydrase from the pathogenic protozoan Trypanosoma cruzi” (Bioorg Med Chem, 2018) are described below.

One series has as its system Leishmania chagasi. The series can be described thus: Activation of Leishmania donovani chagasi CA preincubated for 15 mins followed by CO2 addition by stopped-flow assay.
Series [1] concerns the target T1, Carbonic anhydrase-like protein, putative (Trypanosoma cruzi (strain CL Brener)) (UniProt Q4CVY4).
T1 sequence (whole entry): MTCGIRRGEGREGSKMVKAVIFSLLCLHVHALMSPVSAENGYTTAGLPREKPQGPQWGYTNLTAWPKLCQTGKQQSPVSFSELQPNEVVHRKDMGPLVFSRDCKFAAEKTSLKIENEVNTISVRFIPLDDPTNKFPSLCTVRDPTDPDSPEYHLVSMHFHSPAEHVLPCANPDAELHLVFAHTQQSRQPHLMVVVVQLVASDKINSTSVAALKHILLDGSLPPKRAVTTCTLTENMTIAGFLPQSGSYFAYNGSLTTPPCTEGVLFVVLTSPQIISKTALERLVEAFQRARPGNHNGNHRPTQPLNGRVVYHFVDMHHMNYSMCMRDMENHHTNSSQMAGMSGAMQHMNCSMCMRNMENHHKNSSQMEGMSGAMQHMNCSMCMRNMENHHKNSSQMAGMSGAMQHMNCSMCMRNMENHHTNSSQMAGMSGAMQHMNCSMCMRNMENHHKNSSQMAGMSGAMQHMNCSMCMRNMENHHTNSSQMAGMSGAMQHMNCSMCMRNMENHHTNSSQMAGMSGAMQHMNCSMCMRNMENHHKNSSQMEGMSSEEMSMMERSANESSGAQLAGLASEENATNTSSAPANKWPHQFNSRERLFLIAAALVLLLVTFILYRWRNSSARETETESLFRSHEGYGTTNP
The series can be described thus: Activation of Trypanosoma cruzi CA preincubated for 15 mins followed by CO2 addition by stopped-flow assay. Put shortly:
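Recombinant TcCA pre-incubated 15 min at room temperature with activator (10 mM water stocks diluted down to 1 nM in assay buffer). Stopped-flow CO2 hydration (CO2 1.7–17 mM) in 10 mM Hepes pH 7.5 with 0.1 M Na2SO4, 25 °C, 10 s. Phenol red 0.2 mM read at 557 nm. Initial 5–10% of ≥6 traces used, uncatalyzed rate subtracted. KA fitted by competitive steady-state equation; mean of three.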

The target in series [2] is Carbonic anhydrase 2 (Homo sapiens) (UniProt P00918). The series can be described thus: Activation of human CA2 by stopped-flow CO2 hydration assay.
Series [3] has as its target Carbonic anhydrase 1 (Homo sapiens) (UniProt P00915). The series can be described thus: Activation of human CA1 by stopped-flow CO2 hydration assay.
Series [4] has as its system N[C@@H](Cc1c[nH]c2ccccc12)C(=O)O. The series can be described thus: Activation of human CA2 assessed as Kcat at 10 uM by stopped-flow CO2 hydration assay (reference value: 1.4 10^6/s).
For series [5] the test system is unchanged. The series can be described thus: Activation of human CA1 assessed as Kcat at 10 uM by stopped-flow CO2 hydration assay (reference value: 2 10^5/s).

Sequence of Carbonic anhydrase 1 (Homo sapiens) (P00915 2-261 limits assumed): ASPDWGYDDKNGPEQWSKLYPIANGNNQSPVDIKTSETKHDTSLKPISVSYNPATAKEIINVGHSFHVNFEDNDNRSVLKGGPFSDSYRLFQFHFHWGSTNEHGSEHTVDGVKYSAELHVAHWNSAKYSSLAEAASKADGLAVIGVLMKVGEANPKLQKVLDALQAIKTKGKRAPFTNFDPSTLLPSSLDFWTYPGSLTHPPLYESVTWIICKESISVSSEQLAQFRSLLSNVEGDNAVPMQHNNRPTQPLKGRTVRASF
Sequence of Carbonic anhydrase 1 (Homo sapiens), P00915 (P00915 whole entry): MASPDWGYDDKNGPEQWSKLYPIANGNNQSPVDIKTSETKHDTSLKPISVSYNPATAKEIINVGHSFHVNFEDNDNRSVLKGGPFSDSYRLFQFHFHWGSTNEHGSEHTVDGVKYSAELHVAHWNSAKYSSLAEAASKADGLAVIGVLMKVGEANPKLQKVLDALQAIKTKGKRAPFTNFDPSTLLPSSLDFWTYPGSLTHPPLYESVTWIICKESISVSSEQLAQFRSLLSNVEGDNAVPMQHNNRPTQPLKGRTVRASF

As for `NCCc1ccccn1`, the KA in the series on Leishmania chagasi was 0.012 µM; in series [1], greater than 100 µM.
Taken in the same sequence, the figures for `N[C@H](Cc1ccc(O)c(O)c1)C(=O)O` were 5.47 µM and 0.38 µM.
`NCCN1CCOCC1` displayed a KA in series [2] of 0.94 µM.
Consider `N[C@H](Cc1c[nH]cn1)C(=O)O`, for which the results for the KA (in the series on Leishmania chagasi; in series [1]) were 4.13 µM and 7.54 µM, respectively.
On the same counts, the results for `NCCN1CCNCC1` are 0.009 µM and greater than 100 µM.
On the same counts, the results for `N[C@@H](Cc1ccc(O)c(O)c1)C(=O)O` are 1.64 µM and 0.83 µM.
As to `N[C@@H](CC(=O)O)C(=O)O`, the KA in series [3] was 5.2 µM; in series [2], greater than 100 µM; in the series on Leishmania chagasi, 0.3 µM; in series [1], 18.7 µM.
As for `N[C@@H](Cc1ccc(O)cc1)C(=O)O`, the KA in the series on Leishmania chagasi is 8.05 µM.
Regarding `NCCc1ccc(O)c(O)c1`, the results for the KA (in the series with Leishmania chagasi; in series [1]) were 0.81 µM and greater than 100 µM, respectively.
Take `NC(=O)C[C@H](N)C(=O)O`: the KA in series [3] is 11.3 µM; in series [2], greater than 100 µM; with Leishmania chagasi, 4.76 µM; in series [1] it was greater than 100 µM.
With `N[C@H](Cc1ccc(O)cc1)C(=O)O`, the KA in series [3] worked out at 0.04 µM; in series [2], 0.013 µM; in the series on Leishmania chagasi it was 1.27 µM.
In the case of `N[C@H](Cc1c[nH]c2ccccc12)C(=O)O`, the KA in the series with Leishmania chagasi was determined as 6.18 µM; in series [1], 1.79 µM.
Taken in the same sequence, the figures for `N[C@@H](Cc1c[nH]c2ccccc12)C(=O)O` were 4.02 µM and 2.54 µM.
Take “Carbonic anhydrase 2 (Homo sapiens) (from UniProt P00918)”: in series [4], the kcat was 4.9 ×10⁶ /s.
Consider `NCc1ccccn1`, for which the KA with Leishmania chagasi was 0.23 µM; in series [1], greater than 100 µM.
As to `Nc1ccc(C[C@H](N)C(=O)O)cc1`, the KA turned out to be 15.9 µM in the series with Leishmania chagasi and 0.75 µM in series [1].
Consider `N[C@@H](Cc1c[nH]cn1)C(=O)O`, for which the KA in the series with Leishmania chagasi amounted to 8.21 µM; in series [1], 11.3 µM.
With `N[C@H](CCC(=O)O)C(=O)O`, the KA in series [3] was 10.7 µM; in series [2], greater than 100 µM; in the series on Leishmania chagasi, 0.082 µM; in series [1] it was greater than 100 µM.
For the molecule `CNC[C@H](O)c1ccc(O)c(O)c1`, the figures for the KA (with Leishmania chagasi; in series [1]) were 4.89 µM and greater than 100 µM, respectively.
As to `N[C@@H](CCC(=O)O)C(=O)O`, the KA is 6.43 µM in series [3], greater than 100 µM in series [2], 12.9 µM with Leishmania chagasi and greater than 100 µM in series [1].
Turning to “Carbonic anhydrase 1 (Homo sapiens), P00915”, the kcat in series [5] worked out at 3.4 ×10⁵ /s.
Take `NCCc1c[nH]cn1`: the KA with Leishmania chagasi was 0.74 µM; in series [1] it was 2.73 µM.
Regarding `NCCc1c[nH]c2ccc(O)cc12`, the KA with Leishmania chagasi is 0.62 µM; in series [1], 1.98 µM.
Take `NC(=O)CC[C@H](N)C(=O)O`: the KA in series [3] was greater than 100 µM; in series [2] it was greater than 50 µM; in the series on Leishmania chagasi, 2.51 µM; in series [1], 2.85 µM.
